Rows were chosen to be rich in hits. Some 0.7% of all compounds tested hit in one or more screens of this group.
proCasp7 act: counter-screen: procaspase-7 (human) activation; P55210; recombinant procaspase-7, Ac-DEVD-pNA absorbance 405 nm; D23A/D198A/D206A triple mutant, cannot self-cleave; scale: DMSO 0, 5 µM enzyme 100; activation, % at 8.5 µM; hit rate 0.093% among 330,000; AID 463210;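 active = percent activation above the screen-wide mean plus 3 SD, cut at about 25% in these data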
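Assay system: Uncleavable procaspase-7 mutant enzyme / Input: 2 µM procaspase-7 mutant as dispensed / Dosing: single nominal 8.5 µM compound dose, 0.8% DMSO final / Timing: 1 h enzyme–compound preincubation and 2 h substrate reaction, both 25 °C / Detection: p-Nitroaniline absorbance at 405 nm, read at 0 and 120 min / Replication: singlicate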
GAA850 FXN act: increases GAA850 frataxin promoter reporter activity | activation, % at 6 µM | hit rate 0.56% among 360,000 | HEK293 lucGAA850 FXN promoter luciferase reporter, 24 h; percent of 10 µM SAHA response | AID 540364;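 active = activation above the average of all compounds screened plus 3 SD, cutoff fixed separately per campaign, cut at about 7.5% in these data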;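 also: 0% = DMSO wells and 100% = 10 µM SAHA wells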
proCasp3 act: activators of human procaspase-3; recombinant procaspase-3 D3A, Ac-DEVD-pNA absorbance 405 nm; activation, % at 8.5 µM; hit rate 0.11% among 330,000; AID 463141;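 active = activation above the mean of all tested compounds plus 3 SD, cut at about 21% in these data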;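 also: 0% = DMSO alone and 100% = DMSO wells spiked with extra 5 µM PC-3 D3A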
Target sequence (P42574 whole entry D9A/D28A/D175A): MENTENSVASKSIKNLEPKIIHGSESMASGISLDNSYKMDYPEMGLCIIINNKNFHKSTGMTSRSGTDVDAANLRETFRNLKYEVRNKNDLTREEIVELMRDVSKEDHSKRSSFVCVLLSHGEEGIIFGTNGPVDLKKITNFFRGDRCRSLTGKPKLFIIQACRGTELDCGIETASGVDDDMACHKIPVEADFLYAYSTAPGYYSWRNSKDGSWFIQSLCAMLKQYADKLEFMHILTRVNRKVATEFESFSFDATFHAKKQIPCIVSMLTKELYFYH
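material = Procaspase-3 D3A mutant | probe or stimulus = Ac-DEVD-pNA | compound = single dose, 8.5 µM nominal compound, 0.8% DMSO | timing = 1 h preincubation, 2 h reaction | measured by = 405 nm absorbance of p-nitroaniline, reads at 0 and 120 min | benchmarks = DMSO-only low control, 5 µM PC-3 D3A high control | repeats = singlicate, each compound tested once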
GAA30 FXN cntr: GAA30 FXN promoter activation counter-screen. shares compounds with GAA850 FXN act. HEK293 lucGAA30 FXN promoter luciferase, 24 h; DMSO = 0%, 5 µM ipriflavone = 100%. activation, % at 6 µM. hit rate 66% among 1,900;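 active = mean activation above the mean of solvent-only control wells plus 3 SD, cut at about 22% in these data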;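 also: counterscreen of GAA850 promoter hits where activity marks nonselective or luminescence artifacts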
GAA850 confirm: confirmation of GAA850 frataxin (FXN) promoter activators. shares compounds with GAA850 FXN act. HEK293 lucGAA850 FXN promoter luciferase reporter, 24 h; 100% = activation by SAHA. activation, % at 6 µM. hit rate 86% among 1,900. AID 588351;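 active = mean activation above a set limit taken from the primary screen, cut at about 8% in these data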;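 also: 0% = DMSO wells and 100% = 10 µM SAHA wells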
Numbers without * were called inactive; . = no result given.

SMILES	proCasp7 act	GAA850 FXN act	proCasp3 act	GAA30 FXN cntr	GAA850 confirm
CCOc1cccc(Nc2cc3n(c(=O)n2)CCc2cc(OC)c(OC)cc2-3)c1	1.1	9.6*	-3.0	21.8	12.1*
Cc1cc(Cl)n2c(nc3cc(F)c(F)cc32)c1C#N	.	14.7*	.	-50.7	29.0*
OC[C@H]1O[C@H](OC[C@H]2O[C@H](OC[C@H]3O[C@H](O[C@]4(CO)O[C@H](CO)[C@@H](O)[C@@H]4O)[C@H](O)[C@@H](O)[C@@H]3O)[C@H](O)[C@@H](O)[C@H]2O)[C@H](O)[C@@H](O)[C@H]1O	0.7	0.5	-6.7	.	.
CC(=O)SCC(Cc1ccccc1)C(=O)NCC(=O)OCc1ccccc1 (stereo unspecified)	11.1	.	0.6	.	.
C(=NN1CCCCCC1)c1ccccc1	.	-2.0	.	.	.
O=C(C1CCOCC1)N1CCCC(N2CCN(c3ccc(F)cc3)CC2)C1 (stereo unspecified)	-8.2	1.0	-4.4	.	.
O=C(Nc1cc([N+](=O)[O-])ccc1O)c1cccc([N+](=O)[O-])c1	1.8	1.3	-5.6	.	.
CC(/C=N/NC(=O)c1sc(N)nc1C)=C\c1ccccc1	-1.2	8.1*	0.8	116.3*	41.3*
Cc1ccc(NC(=O)c2sc3nc(N4CCOCC4)c4c(c3c2N)CC(C)(C)OC4)cc1	-27.6	2.8	-16.5	.	.
O=c1c2c(nc3nc(NCc4cccc(Cl)c4)[nH]n13)CCC2	-4.2	3.5	-5.9	.	.
Nc1c(-c2ccccc2)sc2ccc3ccccc3[n+]12	-21.3	1.8	-19.1	.	.
O=C(Cc1ccc(Br)cc1)N(Cc1ccccc1)c1ccccn1	-11.8	1.3	5.6	.	.
O=C(N/N=C/C(Br)=C\c1ccccc1)c1n[nH]c2c1CCC2	-17.6	17.1*	-1.5	29.3*	68.4*
O=C(O)/C=C/C(=O)Nc1ccc(Cl)c(C(=O)O)c1	1.5	1.5	-5.8	.	.
COc1ccc(OC)c2sc(N3CCc4ccccc4C3)nc12	2.7	5.0	-2.3	.	.
CS(=O)(=O)c1ccc(C(=O)OCC(=O)Nc2cccnc2Cl)cc1[N+](=O)[O-]	-2.5	8.0*	3.5	31.3*	19.5*
O=C1/C(=C/c2cccs2)CCC/C1=C\c1cccs1	-15.9	4.5	-19.5	.	.
O=C(c1ccc(-c2ccc(Cl)cc2Cl)o1)N1CCOCC1	0.0	9.1*	-2.1	114.3*	46.4*
Cc1oc2cc3oc(=O)c(CCC(=O)NC4CC4)c(C)c3cc2c1C	-1.8	1.9	9.1	.	.
Cc1cc(OCC(=O)NCCCn2ccnc2)c2c(C)c(C)c(=O)oc2c1	2.8	-1.4	-27.0	.	.
Cc1cc(C)c(S(=O)(=O)c2ccccc2)c(OC(=O)c2c(F)cccc2F)n1	6.9	0.2	-0.7	.	.
O=C(N/N=C\c1cccc(Cl)c1)c1n[nH]c2c1CCCC2	-7.4	10.2*	-4.0	72.6*	19.9*
CCC12C(=O)C(CC)(C(c3ccccc3)=C1c1ccccc1)[C@@H]1C(=O)N(c3ccccc3)C(=O)C12 (stereo partly specified)	-4.5	11.5*	0.2	19.7	11.4*
O=C(/C=C/c1ccccc1Cl)c1ccccc(=O)c1O	2.7	7.5	-15.4	.	.
COc1ccc(C(=O)N/C(=C\c2cn(C)c3ccccc23)C(=O)N2CCOCC2)cc1	2.2	-0.8	-4.7	.	.
SMILES	proCasp7 act	GAA850 FXN act	proCasp3 act	GAA30 FXN cntr	GAA850 confirm
COc1cnn(-c2ccc(C)cc2)c(=O)c1SCc1ccccc1	6.1	7.9*	-0.4	65.6*	24.8*
C=CCOc1ccc(C2/C(=C(/O)c3ccc4c(c3)CC(C)O4)C(=O)C(=O)N2CCCN2CCOCC2)cc1 (stereo unspecified)	-38.4	1.8	7.0	.	.
Cc1ccc(S(=O)(=O)N2CCC[C@H]2C(=O)OCc2nc3ccccc3s2)cc1	.	1.5	.	.	.
O=C(NCc1ccccc1)c1cc(C2CCCN(C(=O)c3ccc4c(c3)CCO4)C2)on1 (stereo unspecified)	.	-0.6	.	.	.
O=C(NC1CCCCNC1=O)c1ccco1 (stereo unspecified)	7.6	1.1	-2.7	.	.
Cc1cc(O)c(NC(=O)c2cccc([N+](=O)[O-])c2)cc1C	8.7	7.6*	-0.5	91.1*	30.5*
Cc1ccc(OCc2cc(C(=O)N(C)Cc3cnn(C)c3)no2)cc1C	.	1.4	.	.	.

Screens deposited in PubChem BioAssay by The Scripps Research Institute Molecular Screening Center.
